DSG3 Ab inh: blocks pemphigus antibody binding to human desmoglein-3. DSG3-coupled beads, scFv-anti-DSG3-GFP binding, flow cytometry; active compounds read low. P32926. binding (percent of control), % at 10 µM. AID 588358. 310,000 tested, 0.48% active;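 active = binding more than 3 SD below its plate's average and above zero; inconclusive = below that plate limit but binding exactly zero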;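 also: hits lower antibody fragment binding to DSG3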
RanGTP-Impb inh: inhibitors of RanGTP-importin-beta interaction, primary screen, biochemical, FRET, CFP-Ran, YFP-importin-beta, homogeneous; inhibition, % (no concentration beside the values); AID 2216; cell-free CFP-Ran/YFP-importin-beta FRET ratio; 300,000 tested, 1.1% active;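 active = more than half of the replicate wells show a fall in the fluorescence ratio signal beyond about 16%, limit read from the data, passing the limit was not always enough; inconclusive = exactly half of the replicate wells pass the set limit; inactive = fewer than half of replicates pass the limit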;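 also: 0% = DMSO wells and 100% = Ran loaded with GDP instead of GTP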
pCIP destab: lowers stability of the mouse p/CIP coactivator protein. Q05BA5. F442A p/CIP-EGFP cells, EGFP fluorescence, 16 h. decrease of EGFP signal, % at 10 µM. 290,000 tested, 0.01% active. AID 1984;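 active = EGFP signal decrease of at least 30% at 10 µM or well 3 SD below plate mean, unless failing retest; inactive = the rest, including hits failing retest or dose response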
Hck Nef HTS: blocks Nef-activated human Hck kinase; 220,000 tested, 0.68% active; inhibition, % at 20 µM; P08631; Recombinant Hck-YEEI plus Nef, Z-Lyte FRET kinase assay; AID 463187;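 active = Hck-Nef kinase inhibition above about 50%, limit read from the data; inactive = inhibition below that limit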;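 also: 0% = DMSO with Hck plus Nef and 100% = Hck alone without Nef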
Runt-CBFb FRET: inhibitors of human RUNX1 Runt domain binding to CBFb; Cerulean-Runt/Venus-CBFb FRET ratio 530/480, 1 h; inhibition, % at 20 µM; 220,000 tested, 0.46% active;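 active = inhibition over about 50% at 20 µM in the single-dose screen, limit read from the data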;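 also: 0% = DMSO wells and 100% = excess unlabeled CBFb competitor control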
Target sequence (Q01196 whole entry, looked up, the tested form may be a part): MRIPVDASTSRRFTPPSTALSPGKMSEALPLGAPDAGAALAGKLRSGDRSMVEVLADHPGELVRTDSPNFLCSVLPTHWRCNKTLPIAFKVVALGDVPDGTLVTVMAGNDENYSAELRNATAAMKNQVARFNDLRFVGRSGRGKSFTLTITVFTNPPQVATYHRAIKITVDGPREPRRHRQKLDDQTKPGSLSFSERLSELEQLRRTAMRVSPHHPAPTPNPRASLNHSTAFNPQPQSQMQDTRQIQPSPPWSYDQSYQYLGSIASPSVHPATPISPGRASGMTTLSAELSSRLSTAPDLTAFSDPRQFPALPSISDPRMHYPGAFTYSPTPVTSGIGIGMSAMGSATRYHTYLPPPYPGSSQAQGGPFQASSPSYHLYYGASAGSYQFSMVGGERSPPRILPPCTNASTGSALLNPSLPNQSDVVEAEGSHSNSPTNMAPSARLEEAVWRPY
Target sequence (Q13951 whole entry, looked up, the tested form may be a part): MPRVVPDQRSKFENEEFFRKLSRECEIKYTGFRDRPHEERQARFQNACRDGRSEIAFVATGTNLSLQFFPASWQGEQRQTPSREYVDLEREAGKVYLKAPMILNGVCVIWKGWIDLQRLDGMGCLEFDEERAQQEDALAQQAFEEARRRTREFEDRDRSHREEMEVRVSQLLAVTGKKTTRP
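Reagent – Venus-CBFb binding partner, 100 nM · Assay system – Cerulean-tagged RUNX1 Runt domain (FRET donor) fusion protein · Input – 100 nM per protein · Incubation – two 1 h room-temperature incubations shielded from light · Measured by – FRET fluorescence · Medium – Tris buffer pH 7.5 with salts and BSA · Benchmarks – unlabeled CBFb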
Runt-SMMHC FRET: Runt domain-CBFb-SMMHC interaction inhibition | Q01196+Q13951 | Cerulean-Runt/Venus-CBFb-SMMHC FRET ratio 530/480, 1 h | inhibition, % at 20 µM | 220,000 tested, 0.74% active | AID 1434;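 active = mean inhibition across duplicate retests at 20 µM reaching about 50%, limit read from the data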;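 also: 0% = DMSO wells and 100% = wells with excess untagged CBFb-SMMHC; inhibitors lower the FRET ratio by blocking Runt binding to CBFb-SMMHC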
The depositor's hits bear a star; i = inactive; ? = inconclusive; . = no result shown; ! = not confirmed by another sample. A selection: hits, their analogues and other compounds. The true share with any hit is near 2.1%.

SMILES	DSG3 Ab inh	RanGTP-Impb inh	pCIP destab	Hck Nef HTS	Runt-CBFb FRET	Runt-SMMHC FRET
CCCn1nc(NC(=O)CC)c2cc3cccc(C)c3nc21	95	55*	-3	.	.	.
COc1cccc(CN(C)Cc2cc(=O)oc3cc(O)c(Cl)cc23)c1	105	77*	-8	.	.	.
O=C(NC1CC1)C1=C[C@@H](c2c[nH]c3ccccc23)C[C@@H](OCc2ccc(CO)cc2)O1	124	1	-6	11	1	2
CCCC[n+]1c2ccccc2cc2ccccc21	86	150*	-6	.	.	.
CCCc1cc(=O)oc2cc(OCC(=O)NCC(O)c3ccccc3)ccc12 (configuration not stated)	0.7*	0	-2	.	.	.
O=C(/C=C/c1ccco1)NCc1ccco1	80*	-5	-2	28	0	-2
Cc1cc(C)c2c(N)c3cccc(C)c3nc2n1	104	126*	-3	5	5	79*
CC(C)CN(C(=O)CN1CCN(c2ccccc2F)CC1)c1c(N)n(CC(C)C)c(=O)[nH]c1=O	106	2	6	2	0	9
CCOc1ccc(CCNC(=O)COC(=O)c2ccc(C)s2)cc1OCC	111	6	-12	.	.	.
O=C(c1nn2c(C(F)(F)F)cc(-c3ccccc3)nc2c1Cl)N1CCN2CCCC2C1 (configuration not stated)	100	2	5	.	.	.
COc1cc(/C=N\Nc2nc(-c3ccc(C)cc3)c(NC(C)=O)s2)ccc1O	99	-1	0	105*	15	-3
CN(C(=O)c1ccc(Oc2ccc([N+](=O)[O-])cc2)cc1)C1CCCCC1	92*	0	-11	.	.	.
COc1ccc(C(=O)Oc2ccc3ccc(=O)oc3c2)cc1	107	0	-12	.	.	.
O=C(O)CCN1C(=O)/C(=C/c2ccc(-c3nc4ccccc4s3)o2)SC1=S	98	-7	-16	18	26	-8
O=C(O)CCC(=O)c1ccc2ccc3cccc4ccc1c2c34	.	5	-2	12	28	69*
O=C(NC1CC1)c1cc2cc3ccccc3nc2s1	96	?	-1	.	.	.
CN(Cc1ccc(F)cc1)S(=O)(=O)c1nnc(NC(=O)c2ccccc2)s1	.	2	-14	.	.	.
CC1CC2=C(NC(=S)NC2c2ccccc2F)/C(=C/c2ccccc2F)C1 (configuration not stated)	17*	2	6	-7	17	8
CCCn1nnc(NC(=S)NC(=O)/C=C/c2ccco2)n1	106	0	-11	21	10	0
Cc1ccc(C(C(=O)NCc2ccccc2)N(Cc2ccco2)C(=O)c2snc(C(N)=O)c2N)o1 (configuration not stated)	116	-2	-2	.	.	.
CN(C)/C=N/c1nc2nccc(-c3ccc(F)cc3)n2n1	85	-3	2	22	2	-1
Cc1cc(C)c(C)c(S(=O)(=O)N2CCC(C(=O)NC3=NCCS3)CC2)c1C	97	.	.	.	.	.
O=C(CSc1nnc(-c2ccccc2)c(-c2ccccc2)n1)NC1CCS(=O)(=O)C1 (configuration not stated)	105	5	7	19	-1	5
Cc1ccc(/C=C/C(=O)c2ccc(C)cc2)cc1	.	-2	-4	7	-3	1
O=C(O)c1ccc[n+](Cc2ccc([N+](=O)[O-])cc2)c1	99	12*	.	.	.	.
SMILES	DSG3 Ab inh	RanGTP-Impb inh	pCIP destab	Hck Nef HTS	Runt-CBFb FRET	Runt-SMMHC FRET
COc1ccc(CC(=O)Nc2cccc(-c3csc(C)n3)c2)cc1	-20*	-1	-4	2	-1	2
COc1cc2cc(C(=O)Nc3ccccc3)c(N)nc2cc1OC	.	29*	-11	19	16	48
Cc1ccc(Cn2c(=N)c(C#N)cc3c(=O)n4cccc(C)c4nc32)cc1	.	63*	-9	21	.	.
CC(OC(=O)C1=COCCO1)C(=O)NC(C)c1ccc(Cl)cc1Cl (configuration not stated)	102	1	.	.	.	.
CCCn1c(=NC(=O)CCS(=O)(=O)c2ccccc2)sc2cc(S(N)(=O)=O)ccc21	103	2	.	.	.	.
CC1=NN2C(=N)/C(=C\c3cc(C)n(-c4ccccc4)c3C)C(=O)N=C2S1	102	39*	3	25	-7	4
CCN1CCN(C(=O)c2cc3c(=O)n4ccccc4nc3s2)CC1	.	12	0	.	.	.
O=C(O)CCN1C(=O)C2C3CC(C2C1=O)C1C(c2ccccc2)c2sc(=O)[nH]c2SC31 (configuration not stated)	89	21*	14	9	12	-1
CSc1nc(C2CC2)cc(-c2cccs2)c1C#N	8.8*	0	-36	2	2	5
CNC(=O)c1c(NC(=O)c2ccc(S(=O)(=O)N3CCCc4ccccc43)cc2)sc2c1CCN(C)C2	132	28*	-57	31	-262	-48
CN1CCN(c2nc3ccccn3c(=O)c2/C=C(\C#N)S(=O)(=O)c2ccc(Cl)cc2)CC1	110	97*	-10	-27	0	5
CC1CCCCN1CCCNc1ccc(C(CC(N)=O)NC(=O)Cc2ccc(Cl)cc2)cc1[N+](=O)[O-] (configuration not stated)	97	-2	-16	.	.	.
COc1ccccc1-c1sc2ccccc2c1C#Cc1ccc(N(C)C)cc1	102	.	.	.	.	.
Oc1ccccc1-c1nnc(COc2ccc(Cl)cc2Cl)o1	66*	1	-12	15	3	4
O=C(O)c1ccc(N/N=C/c2ccc(-c3ccc(Br)cc3)o2)cc1	101	70*	-7	.	.	.
O=C(Nc1cc(C2CC2)nn1-c1ccccc1)c1ccc(F)cc1	102	.	.	.	.	.
CCOC(=O)c1c(C)nc(C)c2c(=O)oc3ccccc3c12	95*	-3	-5	5	-1	1
N#CC(C#N)=C1C=C2C=C(N3CCCCCC3)CCC2CC1 (configuration not stated)	i	45*	-375	3	4	83*
O=C(Cn1c2ccccc2c2nc3n(c(=O)c21)CCS3)Nc1ccccc1C(F)(F)F	93*	2	-10	22	.	-8
O=c1cc(-c2ccccc2Cl)oc2cc(O)cc(O)c12	100	0	3	2	-3	-2

Screening results as filed in PubChem BioAssay.
